ChEMBL document CHEMBL5724801, “EUbOPEN Chemogenomics Library - Multiplex” (2024)
Several values for one entry are separate records, joined by “and”; a condition that tells them apart may be missing. Identical values can stand only once.

Test system: Fibroblast
Experiment: Multiplex assay against human fibroblast
Type: toxicity, cell-based
Method in brief: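 Per cents of healthy-nucleus cells form the tubulin, mitochondrial-mass and membrane-permeability phenotype values. Live cells were stained at seeding with Hoechst33342, BioTracker Green Microtubule Cytoskeleton Dye, MitoTracker Red and Annexin V Alexa Fluor 680. After compound addition they were imaged on a CQ1 microscope at 37°C and 5% CO2, and CellPathfinder machine-learning gating split them into Hoechst high-intensity objects or normal cells, normal cells into healthy, pyknosed or fragmented nuclei, and pyknosed cells into mitotic or apoptotic.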

[1] = 12 h, 1 µM, compound concentration 1 uM
[2] = 12 h, 10 µM, compound concentration 10 uM
[3] = 24 h, 1 µM, compound concentration 1 uM
[4] = 24 h, 10 µM, compound concentration 10 uM
[5] = 48 h, 1 µM, compound concentration 1 uM
[6] = 48 h, 10 µM, compound concentration 10 uM

**Q.** What does the source list for `CN(C)C/C=C/C(=O)Nc1ccc(C(=O)N2CCCC(Nc3ncc(Cl)c(-c4c[nH]c5ccccc45)n3)C2)cc1` (stereo not given)?
**A.** Population Apoptotic (%) [1]: 48% and 46%; Population Fragmented Nuclei (%) [1]: 15% and 21%; Population Healthy Nuclei (%) [1]: 64% and 53%; Population Hoechst High Intensity Objects (%) [1]: 2% and 6%; Population Membrane Permeable-Phenotype (%) [1]: 2% and 3%; Population Mitochondria Different-Phenotype (%) [1]: 11% and 13%; Population Mitotic Cells (%) [1]: 51% and 53%; Population Normal (%) [1]: 97% and 93%; Population Pyknosed Nuclei (%) [1]: 19% and 25%; Population Tubulin-Different-Phenotype (%) [1]: 40%; Total Cell Count [1]: 152 and 182; Population Apoptotic (%) [2]: 59% and 48%; Population Fragmented Nuclei (%) [2]: 18% and 23%; Population Healthy Nuclei (%) [2]: 53% and 41%; Population Hoechst High Intensity Objects (%) [2]: 4% and 8%; Population Mitochondria Different-Phenotype (%) [2]: 37% and 19%; Population Mitotic Cells (%) [2]: 40% and 51%; Population Normal (%) [2]: 95% and 91%; Population Pyknosed Nuclei (%) [2]: 27% and 35%; Population Tubulin-Different-Phenotype (%) [2]: 77% and 58%; Total Cell Count [2]: 140 and 147; Population Apoptotic (%) [3]: 68% and 37%; Population Fragmented Nuclei (%) [3]: 25% and 26%; Population Healthy Nuclei (%) [3]: 48% and 49%; Population Hoechst High Intensity Objects (%) [3]: 7%; Population Membrane Permeable-Phenotype (%) [3]: 2% and 10%; Population Mitochondria Different-Phenotype (%) [3]: 7% and 10%; Population Mitotic Cells (%) [3]: 31% and 62%; Population Normal (%) [3]: 92%; Population Pyknosed Nuclei (%) [3]: 26% and 23%; Population Tubulin-Different-Phenotype (%) [3]: 40% and 54%; Total Cell Count [3]: 155 and 181; Population Apoptotic (%) [4]: 65% and 47%; Population Fragmented Nuclei (%) [4]: 13% and 30%; Population Healthy Nuclei (%) [4]: 49% and 42%; Population Hoechst High Intensity Objects (%) [4]: 2% and 6%; Population Membrane Permeable-Phenotype (%) [4]: 0% and 5%; Population Mitochondria Different-Phenotype (%) [4]: 52% and 35%; Population Mitotic Cells (%) [4]: 34% and 52%; Population Normal (%) [4]: 97% and 93%; Population Pyknosed Nuclei (%) [4]: 37% and 27%; Population Tubulin-Different-Phenotype (%) [4]: 84% and 72%; Total Cell Count [4]: 119 and 149; Population Apoptotic (%) [5]: 63% and 60%; Population Fragmented Nuclei (%) [5]: 33% and 35%; Population Healthy Nuclei (%) [5]: 36% and 40%; Population Hoechst High Intensity Objects (%) [5]: 10% and 8%; Population Membrane Permeable-Phenotype (%) [5]: 2% and 8%; Population Mitochondria Different-Phenotype (%) [5]: 20% and 25%; Population Mitotic Cells (%) [5]: 36% and 40%; Population Normal (%) [5]: 90% and 91%; Population Pyknosed Nuclei (%) [5]: 30% and 24%; Population Tubulin-Different-Phenotype (%) [5]: 48% and 68%; Total Cell Count [5]: 150 and 158; Population Apoptotic (%) [6]: 77% and 68%; Population Fragmented Nuclei (%) [6]: 28% and 27%; Population Healthy Nuclei (%) [6]: 20% and 41%; Population Hoechst High Intensity Objects (%) [6]: 14% and 13%; Population Membrane Permeable-Phenotype (%) [6]: 0% and 17%; Population Mitochondria Different-Phenotype (%) [6]: 55% and 29%; Population Mitotic Cells (%) [6]: 22% and 31%; Population Normal (%) [6]: 85% and 86%; Population Pyknosed Nuclei (%) [6]: 51% and 30%; Population Tubulin-Different-Phenotype (%) [6]: 66% and 80%; Total Cell Count [6]: 103 and 130
